Reference: ChEMBL document CHEMBL4251567 (Eur J Med Chem, 2018)

Tests used:
Jurkat [1] = assay: Cytotoxicity against human Jurkat cells assessed as cell viability at 10 uM after 44 hrs by MTT assay relative to control; type: functional; settings: read-out: Activity
U-937 [2] = assay: Cytotoxicity against human U937 cells assessed as decrease in cell viability after 44 hrs by MTT assay; type: functional, cell-based; settings: u-937
Jurkat [3] = assay: Cytotoxicity against human Jurkat cells assessed as cell viability at 1 uM after 44 hrs by MTT assay relative to control; type: functional; settings: read-out: Activity
U-937 [4] = assay: Cytotoxicity against human U937 cells assessed as cell viability at 8 x 10^-6 M after 44 hrs by MTT assay relative to control; type: functional; settings: U-937, 44 h, read-out: Activity
U-937 [5] = assay: Cytotoxicity against human U937 cells assessed as cell viability at 1.6 x 10^-5 M after 44 hrs by MTT assay relative to control; type: functional; settings: U-937, 44 h, read-out: Activity
U-937 [6] = assay: Cytotoxicity against human U937 cells assessed as cell viability at 6.4 x 10^-5 M after 44 hrs by MTT assay relative to control; type: functional; settings: U-937, 44 h, read-out: Activity
U-937 [7] = assay: Cytotoxicity against human U937 cells assessed as cell viability at 3.2 x 10^-5 M after 44 hrs by MTT assay relative to control; type: functional; settings: U-937, 44 h, read-out: Activity
U-937 [8] = assay: Cytotoxicity against human U937 cells assessed as cell viability at 2 x 10^-6 M after 44 hrs by MTT assay relative to control; type: functional; settings: U-937, 44 h, read-out: Activity
U-937 [9] = assay: Cytotoxicity against human U937 cells assessed as cell viability at 4 x 10^-6 M after 44 hrs by MTT assay relative to control; type: functional; settings: U-937, 44 h, read-out: Activity
[10] = target: T1, Histone deacetylase (Homo sapiens) (UniProt Q13547+O15379+Q9UBN7+Q92769+Q9UQL6+Q8WUI4+Q9BY41+Q96DB2+P56524+Q9UKV0+Q969S8); assay: Inhibition of HDAC in human HeLa-S3 cell lysates assessed as residual activity at 5 x 10^-6 M preincubated for 15 mins followed by HDAC-Glo substrate addition measured after 35 mins by fluorimetric method relative to control; type: protein assay
Method in brief: (§1)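 Lysate (1 μg total protein) in HDAC-Glo buffer was preincubated with inhibitor in DMSO for 15 min at room temperature. HDAC-Glo substrate/developer reagent was added and luminescence read after 35 min. Concentrations are final. Signal corrected for a no-lysate blank; % of DMSO control.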

[11] = target: T1, Histone deacetylase (Homo sapiens); assay: Inhibition of HDAC in human HeLa-S3 cell lysates assessed as residual activity at 6.25 x 10^-6 M preincubated for 15 mins followed by HDAC-Glo substrate addition measured after 35 mins by […] relative to control; type: protein assay
[12] = target: T1, Histone deacetylase (Homo sapiens); assay: Inhibition of HDAC in human HeLa-S3 cell lysates assessed as residual activity at 2.5 x 10^-6 M preincubated for 15 mins followed by HDAC-Glo substrate addition measured after 35 mins by […] relative to control; type: protein assay; method in brief: as §1
[13] = target: T2, Protein deacetylase HDAC6 (Homo sapiens) (UniProt Q9UBN7); assay: Inhibition of HDAC6 in human HeLa-S3 cell lysates assessed as remaining activity at […] preincubated for 15 mins followed by HDAC-Glo substrate addition measured after 30 to 40 mins by […] relative to control
T2 sequence (whole entry): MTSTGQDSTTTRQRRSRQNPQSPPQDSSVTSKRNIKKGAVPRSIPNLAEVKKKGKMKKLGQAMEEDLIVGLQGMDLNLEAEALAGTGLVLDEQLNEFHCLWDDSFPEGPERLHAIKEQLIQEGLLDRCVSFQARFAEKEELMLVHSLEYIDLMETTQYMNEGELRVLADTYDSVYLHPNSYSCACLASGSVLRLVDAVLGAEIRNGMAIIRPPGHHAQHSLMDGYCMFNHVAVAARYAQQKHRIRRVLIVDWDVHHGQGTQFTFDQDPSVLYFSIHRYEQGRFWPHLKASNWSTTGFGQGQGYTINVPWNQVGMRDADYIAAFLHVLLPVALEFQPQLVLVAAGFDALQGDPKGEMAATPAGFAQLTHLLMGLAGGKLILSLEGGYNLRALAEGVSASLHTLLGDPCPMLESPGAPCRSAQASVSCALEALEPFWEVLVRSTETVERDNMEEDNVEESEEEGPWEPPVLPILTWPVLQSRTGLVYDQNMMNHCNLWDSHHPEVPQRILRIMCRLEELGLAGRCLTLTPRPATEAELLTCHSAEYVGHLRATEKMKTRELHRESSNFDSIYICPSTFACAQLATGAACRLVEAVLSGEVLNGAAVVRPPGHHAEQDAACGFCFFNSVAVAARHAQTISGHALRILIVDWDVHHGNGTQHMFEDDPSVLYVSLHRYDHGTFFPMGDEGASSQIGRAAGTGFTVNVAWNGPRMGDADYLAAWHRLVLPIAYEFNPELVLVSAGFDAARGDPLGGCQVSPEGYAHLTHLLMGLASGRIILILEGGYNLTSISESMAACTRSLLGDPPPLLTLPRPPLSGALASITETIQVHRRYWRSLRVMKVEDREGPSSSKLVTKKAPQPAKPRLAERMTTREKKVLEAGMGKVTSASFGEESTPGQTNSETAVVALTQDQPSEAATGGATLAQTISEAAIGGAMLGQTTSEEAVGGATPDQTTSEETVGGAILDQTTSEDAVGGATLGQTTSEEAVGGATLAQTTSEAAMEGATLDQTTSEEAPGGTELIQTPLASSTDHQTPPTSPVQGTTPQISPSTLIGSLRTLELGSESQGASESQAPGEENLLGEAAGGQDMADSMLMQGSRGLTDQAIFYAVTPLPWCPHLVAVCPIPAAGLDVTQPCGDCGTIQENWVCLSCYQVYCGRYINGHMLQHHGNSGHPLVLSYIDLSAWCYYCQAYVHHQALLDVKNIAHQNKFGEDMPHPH

[14] = target: Histone deacetylase 2 (Homo sapiens) (UniProt Q92769); assay: Inhibition of HDAC2 in human HeLa-S3 cell lysates assessed as remaining activity at […] preincubated for 15 mins followed by HDAC-Glo substrate addition measured after 30 to 40 mins by […] relative to control
Histone deacetylase = assay: Inhibition of HDAC in human HeLa-S3 cell lysates preincubated for 15 mins followed by HDAC-Glo substrate addition measured after 35 mins by fluorimetric method; type: protein assay
[15] = target: Histone deacetylase 3 (Homo sapiens) (UniProt O15379); assay: Inhibition of HDAC3 in human HeLa-S3 cell lysates assessed as remaining activity at […] preincubated for 15 mins followed by HDAC-Glo substrate addition measured after 30 to 40 mins by […] relative to control
[16] = target: T1, Histone deacetylase (Homo sapiens); assay: Inhibition of HDAC in human HeLa-S3 cell lysates assessed as residual activity at 1 x 10^-5 M preincubated for 15 mins followed by HDAC-Glo substrate addition measured after 35 mins by […] relative to control; type: protein assay; method in brief: as §1
[17] = target: T1, Histone deacetylase (Homo sapiens); assay: Inhibition of HDAC in human HeLa-S3 cell lysates assessed as residual activity at 1.25 x 10^-6 M preincubated for 15 mins followed by HDAC-Glo substrate addition measured after 35 mins by […] relative to control; type: protein assay; method in brief: as §1
[18] = target: Histone deacetylase 1 (Homo sapiens) (UniProt Q13547); assay: Inhibition of HDAC1 in human HeLa-S3 cell lysates assessed as remaining activity at […] preincubated for 15 mins followed by HDAC-Glo substrate addition measured after 30 to 40 mins by […] relative to control
Histone deacetylase 1 (Homo sapiens), sequence (Q13547 whole entry): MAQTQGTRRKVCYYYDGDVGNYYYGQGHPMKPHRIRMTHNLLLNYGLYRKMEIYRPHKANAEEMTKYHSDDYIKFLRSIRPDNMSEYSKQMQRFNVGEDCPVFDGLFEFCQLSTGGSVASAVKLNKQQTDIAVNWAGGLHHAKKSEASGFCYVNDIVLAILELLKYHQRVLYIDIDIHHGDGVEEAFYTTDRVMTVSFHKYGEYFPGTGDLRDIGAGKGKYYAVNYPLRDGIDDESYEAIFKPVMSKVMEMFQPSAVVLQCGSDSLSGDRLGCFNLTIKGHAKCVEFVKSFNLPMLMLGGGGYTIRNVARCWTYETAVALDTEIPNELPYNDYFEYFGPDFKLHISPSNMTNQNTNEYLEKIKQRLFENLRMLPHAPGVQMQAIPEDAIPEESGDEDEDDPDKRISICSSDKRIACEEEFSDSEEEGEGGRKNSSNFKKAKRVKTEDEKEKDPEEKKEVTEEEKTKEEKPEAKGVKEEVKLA

Histone deacetylase 3 (Homo sapiens), sequence (O15379 whole entry): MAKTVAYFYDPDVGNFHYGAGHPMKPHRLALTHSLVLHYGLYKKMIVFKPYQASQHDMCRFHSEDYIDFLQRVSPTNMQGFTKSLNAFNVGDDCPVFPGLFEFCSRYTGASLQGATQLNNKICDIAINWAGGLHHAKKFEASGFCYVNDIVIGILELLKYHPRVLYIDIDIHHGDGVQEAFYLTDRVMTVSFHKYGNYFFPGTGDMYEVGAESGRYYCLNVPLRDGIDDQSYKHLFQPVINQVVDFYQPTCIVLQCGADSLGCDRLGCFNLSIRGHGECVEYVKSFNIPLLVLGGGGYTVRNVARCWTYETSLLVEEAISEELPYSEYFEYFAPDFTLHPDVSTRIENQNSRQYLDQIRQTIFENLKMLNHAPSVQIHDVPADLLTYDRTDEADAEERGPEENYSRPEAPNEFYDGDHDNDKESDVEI
Histone deacetylase 2 (Homo sapiens), sequence (Q92769 whole entry): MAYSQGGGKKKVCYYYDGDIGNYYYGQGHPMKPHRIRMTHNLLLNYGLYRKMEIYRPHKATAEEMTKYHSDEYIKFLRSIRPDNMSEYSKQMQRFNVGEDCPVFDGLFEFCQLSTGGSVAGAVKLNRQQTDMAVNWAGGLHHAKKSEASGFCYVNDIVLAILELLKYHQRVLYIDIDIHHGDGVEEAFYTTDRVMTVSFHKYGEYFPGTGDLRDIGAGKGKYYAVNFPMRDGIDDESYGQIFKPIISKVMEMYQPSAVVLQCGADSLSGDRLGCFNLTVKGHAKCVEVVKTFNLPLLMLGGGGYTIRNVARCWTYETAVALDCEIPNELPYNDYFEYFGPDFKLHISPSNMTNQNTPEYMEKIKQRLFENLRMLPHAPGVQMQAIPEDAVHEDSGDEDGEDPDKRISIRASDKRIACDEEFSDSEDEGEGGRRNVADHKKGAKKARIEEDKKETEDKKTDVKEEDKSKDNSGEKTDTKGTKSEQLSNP

| Compound | viability at 10 µM (Jurkat [1]) [%] | EC50 (U-937 [2]) [µM] | viability at 1 µM (Jurkat [3]) [%] | viability at 8 µM (U-937 [4]) [%] | viability at 16 µM (U-937 [5]) [%] | viability at 64 µM (U-937 [6]) [%] | viability at 32 µM (U-937 [7]) [%] | viability at 2 µM (U-937 [8]) [%] | viability at 4 µM (U-937 [9]) [%] | Activity [10] [%] | Activity [11] [%] | Activity [12] [%] | Activity [13] [%] | Activity [14] [%] | IC50 (Histone deacetylase) [µM] | Activity [15] [%] | Activity [16] [%] | Activity [17] [%] | Activity [18] [%] |
| --- | --- | --- | --- | --- | --- | --- | --- | --- | --- | --- | --- | --- | --- | --- | --- | --- | --- | --- | --- |
| CCCCC(CCCC(=O)Nc1ccccc1)CCC(=O)NO (centres undefined) | 62 | 34 | 98 | 87 | 80 | 24 | 54 | 100 | 100 |  |  |  |  |  |  |  |  |  |  |
| CC(CCCC(=O)Nc1ccccc1)CCC(=O)NO (centres undefined) |  |  |  |  |  |  |  |  |  | 38 | 91 | 60 | 26 | 90 | 3.3 | 78 | 17 | 79 | 75 |
